Columns and labels:
Canis familiaris [1] = assay: Compound was examined for effects on cardiac contractility to decrease in QA interval after oral administration of 0.25 mg/Kg to conscious dogs for 3h; assay type: functional, Canis lupus familiaris, Heart
Method in brief: (§1)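 Conscious dogs dosed orally by gavage with a solution of test substance. QA interval recorded every 0.16 h from 0.5 h predose to up to 4 h postdose. Each time-point value is the mean of six consecutive sets, each set the mean over an 8-s period. Result is the change from mean predose control QA interval, read at 1 h and 3 h. Saline-dosed controls n = 8.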

Canis familiaris [2] = assay: Relative inotropic potency compared with 4-[4-[2-(1,1-dioxo-2-isothiazolidinyl)ethyl]-1-piperidinyl]-6,7-dimethoxyquinazoline at 50 ug/kg after iv administration of 25 ug/kg to anesthetized dogs; assay type: functional, Canis lupus familiaris
Method in brief: (§2)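 Anesthetized dogs instrumented for dP/dt max from left ventricular pressure by carotid catheter. Drug given iv in 0.9% saline. The standard quinazoline inotrope (50 μg/kg iv) was tested in the same dog. Relative potency = (% increase in dP/dt max to drug ÷ % increase to standard) × (standard dose ÷ drug dose).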

Canis familiaris [3] = assay: Compound was tested for cardiotonic activity after intravenous administration of 25 ug/Kg to anesthetized dogs; assay type: functional, Canis lupus familiaris
Method in brief: (§3)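 Anesthetized dogs with left ventricular pressure recorded by Millar catheter via the carotid artery. The signal is differentiated to give dP/dt max as the contractility index. Equilibration 0.75 h after surgery. Drug given iv in 0.9% saline 0.5 h after a standard inotrope (50 μg/kg). Doses repeated once control levels returned, at least 0.5 h apart. Result is % increase in dP/dt max after a single dose.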

Canis familiaris [4] = assay: Compound was examined for effects on cardiac contractility after oral administration of 0.25 mg/Kg to conscious dogs for 1 hr; assay type: functional, Canis lupus familiaris, Heart; method in brief: as §1
Canis familiaris [5] = assay: Compound was examined for effects on cardiac contractility after oral administration of 0.125 mg/Kg to conscious dogs for 1 hr; assay type: functional, Canis lupus familiaris, Heart; method in brief: as §1
Canis familiaris [6] = assay: Relative inotropic potency compared with 4-[4-[2-(1,1-dioxo-2-isothiazolidinyl)ethyl]-1-piperidinyl]-6,7-dimethoxyquinazoline at 50 ug/kg after administration at 12.5 ug/kg intravenously to anesthetized dogs; assay type: functional, Canis lupus familiaris; method in brief: as §2
Canis familiaris [7] = assay: Compound was tested for cardiotonic activity after intravenous administration of 12.5 ug/Kg to anesthetized dogs; assay type: functional, Canis lupus familiaris; method in brief: as §3
Canis familiaris [8] = assay: Compound was examined for effects on cardiac contractility to decrease in QA interval after oral administration of 0.125 mg/Kg to conscious dogs for 3h; assay type: functional, Canis lupus familiaris, Heart; method in brief: as §1
Canis familiaris [9] = assay: Relative inotropic potency compared with 4-[4-[2-(1,1-dioxo-2-isothiazolidinyl)ethyl]-1-piperidinyl]-6,7-dimethoxyquinazoline at 50 ug/kg after administration at 250 ug/kg intravenously to anesthetized dogs; assay type: functional, Canis lupus familiaris; method in brief: as §2
Canis familiaris [10] = assay: Compound was tested for cardiotonic activity after intravenous administration of 250 ug/Kg to anesthetized dogs; assay type: functional, Canis lupus familiaris; method in brief: as §3
Canis familiaris [11] = assay: Compound was examined for effects on cardiac contractility to decrease in QA interval after oral administration of 0.5 mg/Kg to conscious dogs for 3h; assay type: functional, Canis lupus familiaris, Heart; method in brief: as §1
Canis familiaris [12] = assay: Compound was examined for effects on cardiac contractility after oral administration of 0.5 mg/Kg to conscious dogs for 1 hr; assay type: functional, Canis lupus familiaris, Heart; method in brief: as §1
Canis familiaris [13] = assay: Relative inotropic potency compared with 4-[4-[2-(1,1-dioxo-2-isothiazolidinyl)ethyl]-1-piperidinyl]-6,7-dimethoxyquinazoline at 50 ug/kg after administration at 25 ug/kg intravenously to anesthetized dogs; assay type: functional, Canis lupus familiaris; method in brief: as §2
Canis familiaris [14] = assay: Compound was tested for cardiotonic activity after intravenous administration of 50 ug/Kg to anesthetized dogs; assay type: functional, Canis lupus familiaris; method in brief: as §3
Canis familiaris [15] = assay: Relative inotropic potency compared with 4-[4-[2-(1,1-dioxo-2-isothiazolidinyl)ethyl]-1-piperidinyl]-6,7-dimethoxyquinazoline at 50 ug/kg after administration at 10 ug/kg intravenously to anesthetized dogs; assay type: functional, Canis lupus familiaris; method in brief: as §2
Canis familiaris [16] = assay: Compound was tested for cardiotonic activity after intravenous administration of 10 ug/Kg to anesthetized dogs; assay type: functional, Canis lupus familiaris; method in brief: as §3
Canis familiaris [17] = assay: Relative inotropic potency compared with 4-[4-[2-(1,1-dioxo-2-isothiazolidinyl)ethyl]-1-piperidinyl]-6,7-dimethoxyquinazoline at 50 ug/kg after administration at 50 ug/kg intravenously to anesthetized dogs; assay type: functional, Canis lupus familiaris; method in brief: as §2
Canis familiaris [18] = assay: Compound was examined for effects on cardiac contractility to decrease in QA interval after oral administration of 1 mg/Kg to conscious dogs for 3h; assay type: functional, Canis lupus familiaris, Heart; method in brief: as §1
Canis familiaris [19] = assay: Compound was examined for effects on cardiac contractility after oral administration of 1 mg/Kg to conscious dogs for 1 hr; assay type: functional, Canis lupus familiaris, Heart; method in brief: as §1
Canis familiaris [20] = assay: Compound was tested for cardiotonic activity after intravenous administration of 6.25 ug/Kg to anesthetized dogs; assay type: functional, Canis lupus familiaris; method in brief: as §3
Canis familiaris [21] = assay: Compound was examined for effects on cardiac contractility after oral administration of 0.0625 mg/Kg to conscious dogs for 1 hr; assay type: functional, Canis lupus familiaris, Heart; method in brief: as §1
Canis familiaris [22] = assay: Compound was examined for effects on cardiac contractility to decrease in QA interval after oral administration of 0.0625 mg/Kg to conscious dogs for 3h; assay type: functional, Canis lupus familiaris, Heart; method in brief: as §1
Canis familiaris [23] = assay: Relative inotropic potency compared with 4-[4-[2-(1,1-dioxo-2-isothiazolidinyl)ethyl]-1-piperidinyl]-6,7-dimethoxyquinazoline at 50 ug/kg after administration at 6.5 ug/kg intravenously to anesthetized dogs; assay type: functional, Canis lupus familiaris; settings: in the assay text read “6.25 ug/kg” for “6.5 ug/kg”; method in brief: as §2
Canis familiaris [24] = assay: Relative inotropic potency compared with 4-[4-[2-(1,1-dioxo-2-isothiazolidinyl)ethyl]-1-piperidinyl]-6,7-dimethoxyquinazoline at 50 ug/kg after administration of 50 ug/kg intravenously to anesthetized dogs; assay type: functional, Canis lupus familiaris; method in brief: as §2

Cc1cc(-n2ccnc2)cc2ccc(O)nc12
Decrease in QA interval (Canis familiaris [1]): 15 ms
Relative inotropic potency (Canis familiaris [2]): 4.5
Increase in dP/dt max (Canis familiaris [3]): 139%
Decrease in QA interval (Canis familiaris [4]): 20 ms

Cc1cc(-n2cnc(C(F)(F)F)c2)cc2ccc(O)nc12
Decrease in QA interval (Canis familiaris [5]): 11 ms
Relative inotropic potency (Canis familiaris [6]): 4.5
Increase in dP/dt max (Canis familiaris [7]): 82%
Decrease in QA interval (Canis familiaris [8]): 5 ms

Cc1cn(-c2cc(C(F)(F)F)c3nc(O)ccc3c2)c(C)n1
Relative inotropic potency (Canis familiaris [9]): 0.2
Increase in dP/dt max (Canis familiaris [10]): 22%

Cc1cc(-n2cncn2)cc2ccc(O)nc12
Decrease in QA interval (Canis familiaris [11]): 21 ms
Decrease in QA interval (Canis familiaris [12]): 21 ms
Increase in dP/dt max (Canis familiaris [3]): 67%
Relative inotropic potency (Canis familiaris [13]): 3.6

Cc1cn(-c2ccc3nc(O)ccc3c2)c(C)n1
Relative inotropic potency (Canis familiaris [9]): 0.2
Increase in dP/dt max (Canis familiaris [10]): 29%

Cc1cc(-n2cnnc2)cc2ccc(O)nc12
Decrease in QA interval (Canis familiaris [1]): 17 ms
Decrease in QA interval (Canis familiaris [4]): 15 ms
Increase in dP/dt max (Canis familiaris [14]): 68%
Relative inotropic potency (Canis familiaris [13]; in the assay text read “administration at 50 ug/kg” for “administration at 25 ug/kg”): 2.3

Cc1cc(-n2ccnc2C)cc2ccc(O)nc12
Decrease in QA interval (Canis familiaris [5]): 14 ms
Relative inotropic potency (Canis familiaris [6]): 5.5
Increase in dP/dt max (Canis familiaris [7]): 50%
Decrease in QA interval (Canis familiaris [8]): 13 ms

Cc1cn(-c2cc(C)c3nc(O)cc(C)c3c2)c(C)n1
Relative inotropic potency (Canis familiaris [15]): 1.2
Increase in dP/dt max (Canis familiaris [16]): 10%

Cc1cc(-n2ncnn2)cc2ccc(O)nc12
Relative inotropic potency (Canis familiaris [17]): 1.1
Increase in dP/dt max (Canis familiaris [14]): 24%

Cc1cc(-n2cncc2C)cc2ccc(O)nc12
Decrease in QA interval (Canis familiaris [5]): 14 ms
Relative inotropic potency (Canis familiaris [6]): 4.9
Increase in dP/dt max (Canis familiaris [7]): 55%
Decrease in QA interval (Canis familiaris [8]): 11 ms

Cc1cn(-c2cc(C)c3[nH]c(=O)ccc3c2)c(C)n1 [NANTERINONE]
Decrease in QA interval (Canis familiaris [1]): 17 ms
Decrease in QA interval (Canis familiaris [4]): 16 ms
Relative inotropic potency (Canis familiaris [6]): 7.6
Increase in dP/dt max (Canis familiaris [7]): 40%

Cc1cn(-c2cc(C)c3c(c2)CCC(=O)N3)c(C)n1
Relative inotropic potency (Canis familiaris [17]): 0.9
Decrease in QA interval (Canis familiaris [18]): 13 ms
Decrease in QA interval (Canis familiaris [19]): 12 ms
Increase in dP/dt max (Canis familiaris [14]): 52%

Cc1cn(-c2cc(C)c3c(c2)C(C)CC(=O)N3)c(C)n1 (stereo unspecified)
Relative inotropic potency (Canis familiaris [15]): 1.9
Increase in dP/dt max (Canis familiaris [16]): 20%

Cc1cn(-c2cc(C)c3nc(O)ccc3c2)cn1
Increase in dP/dt max (Canis familiaris [20]): 59%
Decrease in QA interval (Canis familiaris [21]): 12 ms
Decrease in QA interval (Canis familiaris [22]): 7 ms
Relative inotropic potency (Canis familiaris [23]): 16.3

Cc1cc(-n2cnnn2)cc2ccc(O)nc12
Decrease in QA interval (Canis familiaris [1]): 16 ms
Increase in dP/dt max (Canis familiaris [3]): 117%
Decrease in QA interval (Canis familiaris [4]): 15 ms
Relative inotropic potency (Canis familiaris [13]): 3.4

Cc1cc(-n2cccn2)cc2ccc(O)nc12
Relative inotropic potency (Canis familiaris [24]): 1.7
Increase in dP/dt max (Canis familiaris [14]): 79%

Cc1[nH]c(=O)c(C#N)cc1-c1ccncc1 [MILRINONE]
Decrease in QA interval (Canis familiaris [1]): 7 ms
Increase in dP/dt max (Canis familiaris [3]): 46%
Decrease in QA interval (Canis familiaris [4]): 13 ms
Relative inotropic potency (Canis familiaris [13]): 1.6
